Experimental findings from ChEMBL document CHEMBL1949510, “Design and synthesis of 6,6-fused heterocyclic amides as raf kinase inhibitors” (Bioorg Med Chem Lett, 2012) are described below.

Usually Papp A→B stands for how fast a substance crosses the layer from the apical side. What is called IC50 is the concentration at which inhibition is half-maximal. As usually defined, the EC50 is the concentration needed to bring the measured effect to its halfway point. A low value points to greater potency. The solubility is the dissolved amount per volume that the medium holds.

The structures appear in SMILES notation.

Chain of Macrophage colony-stimulating factor 1 receptor (P07333 whole entry): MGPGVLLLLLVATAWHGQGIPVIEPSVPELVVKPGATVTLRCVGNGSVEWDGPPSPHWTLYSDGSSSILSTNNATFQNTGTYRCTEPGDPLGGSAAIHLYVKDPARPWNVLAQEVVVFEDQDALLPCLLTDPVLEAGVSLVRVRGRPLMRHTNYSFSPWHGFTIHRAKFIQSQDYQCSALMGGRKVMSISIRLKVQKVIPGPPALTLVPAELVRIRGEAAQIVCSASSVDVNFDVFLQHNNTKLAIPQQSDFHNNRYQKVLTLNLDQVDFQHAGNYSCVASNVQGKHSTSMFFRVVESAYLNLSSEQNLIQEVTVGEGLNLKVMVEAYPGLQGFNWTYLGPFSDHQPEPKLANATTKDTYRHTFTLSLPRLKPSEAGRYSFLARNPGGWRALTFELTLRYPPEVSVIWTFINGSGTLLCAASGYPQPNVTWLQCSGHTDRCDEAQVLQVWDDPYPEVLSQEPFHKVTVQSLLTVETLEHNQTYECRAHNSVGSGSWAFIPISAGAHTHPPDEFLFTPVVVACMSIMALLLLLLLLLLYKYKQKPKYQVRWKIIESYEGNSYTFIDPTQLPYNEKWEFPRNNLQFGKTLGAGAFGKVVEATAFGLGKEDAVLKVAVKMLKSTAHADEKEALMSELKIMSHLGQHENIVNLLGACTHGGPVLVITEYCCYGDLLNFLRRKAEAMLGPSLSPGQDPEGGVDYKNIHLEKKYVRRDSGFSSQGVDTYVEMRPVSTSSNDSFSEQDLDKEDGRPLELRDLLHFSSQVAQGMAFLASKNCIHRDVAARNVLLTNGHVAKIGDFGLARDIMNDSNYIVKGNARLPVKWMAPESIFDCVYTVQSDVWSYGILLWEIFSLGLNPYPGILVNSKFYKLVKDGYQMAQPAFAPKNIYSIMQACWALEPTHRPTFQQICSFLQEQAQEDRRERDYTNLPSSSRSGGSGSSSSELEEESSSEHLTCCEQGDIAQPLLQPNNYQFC
Chain of Vascular endothelial growth factor receptor 2 (P35968 whole entry): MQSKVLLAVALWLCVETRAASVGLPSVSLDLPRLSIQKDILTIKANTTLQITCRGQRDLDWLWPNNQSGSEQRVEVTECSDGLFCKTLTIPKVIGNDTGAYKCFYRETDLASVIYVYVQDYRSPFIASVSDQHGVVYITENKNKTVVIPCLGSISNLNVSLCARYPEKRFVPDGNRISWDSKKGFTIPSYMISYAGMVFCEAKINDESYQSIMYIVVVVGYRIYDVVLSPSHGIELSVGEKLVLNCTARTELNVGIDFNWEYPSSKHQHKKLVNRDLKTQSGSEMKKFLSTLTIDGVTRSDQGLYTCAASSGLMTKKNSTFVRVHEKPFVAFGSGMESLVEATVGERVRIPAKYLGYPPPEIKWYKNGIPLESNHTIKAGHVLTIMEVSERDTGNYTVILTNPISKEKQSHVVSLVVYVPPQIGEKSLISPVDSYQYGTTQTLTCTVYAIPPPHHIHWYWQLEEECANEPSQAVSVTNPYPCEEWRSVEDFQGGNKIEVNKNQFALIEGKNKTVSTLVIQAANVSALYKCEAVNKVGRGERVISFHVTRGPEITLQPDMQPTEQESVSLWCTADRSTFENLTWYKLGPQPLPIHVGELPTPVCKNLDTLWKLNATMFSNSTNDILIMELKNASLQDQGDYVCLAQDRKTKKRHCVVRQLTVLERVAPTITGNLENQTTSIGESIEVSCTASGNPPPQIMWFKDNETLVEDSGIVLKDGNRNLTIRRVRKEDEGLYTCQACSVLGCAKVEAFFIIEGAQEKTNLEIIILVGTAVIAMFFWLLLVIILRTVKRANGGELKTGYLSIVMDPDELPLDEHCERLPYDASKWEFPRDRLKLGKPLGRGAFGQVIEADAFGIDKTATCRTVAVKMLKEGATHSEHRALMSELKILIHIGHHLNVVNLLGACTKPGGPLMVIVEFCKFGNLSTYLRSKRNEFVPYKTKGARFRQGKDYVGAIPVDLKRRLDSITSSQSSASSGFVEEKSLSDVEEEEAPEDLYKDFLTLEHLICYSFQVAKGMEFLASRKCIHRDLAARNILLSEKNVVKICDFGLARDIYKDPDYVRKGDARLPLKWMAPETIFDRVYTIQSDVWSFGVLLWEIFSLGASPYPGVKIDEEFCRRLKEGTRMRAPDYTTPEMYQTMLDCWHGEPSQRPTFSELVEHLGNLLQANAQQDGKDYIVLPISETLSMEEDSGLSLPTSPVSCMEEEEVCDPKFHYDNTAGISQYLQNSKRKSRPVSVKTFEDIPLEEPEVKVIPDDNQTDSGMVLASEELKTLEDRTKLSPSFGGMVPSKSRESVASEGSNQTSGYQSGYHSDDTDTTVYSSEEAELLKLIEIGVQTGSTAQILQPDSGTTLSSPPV

Tested on in the first series: not listed separately
As to the kind of experiment: Apparent permeability from apical to basolateral side in human Caco2 cells. Format: ADME, cell-based. The following applies: Caco-2. In general terms: Caco-2 cells form a polarised layer with tight junctions and transporters.
As to `CNC(=O)c1cc(Oc2ccc3nc(Nc4ccccc4)ncc3c2)ccn1`, the Papp A→B is less than 1 ×10⁻⁶ cm/s.
Regarding `CNC(=O)c1cc(Oc2ccc3nc(Nc4ccc(OC)cc4)ncc3c2)ccn1`, the Papp A→B is less than 1 ×10⁻⁶ cm/s.
In the case of `CNC(=O)c1cc(Oc2ccc3nc(Nc4ccc(C(C)C)cc4)ncc3c2)ccn1`, the Papp A→B is less than 1 ×10⁻⁶ cm/s.
The same measure, in the same setting: then `CNC(=O)c1cc(Oc2ccc3nc(Nc4ccc(F)cc4)ncc3c2)ccn1`, with less than 1 ×10⁻⁶ cm/s; and `CNC(=O)c1cc(Oc2ccc3nc(Nc4ccccc4Oc4ccccc4)ncc3c2)ccn1`, with less than 1 ×10⁻⁶ cm/s; and `CNC(=O)c1cc(Oc2ccc3nc(Nc4cccc(C(F)(F)F)c4)ncc3c2)ccn1`, with less than 1 ×10⁻⁶ cm/s.
For `CNC(=O)c1cc(Oc2ccc3nc(Nc4ccc(Oc5ccccc5)cc4)ncc3c2)ccn1`, the Papp A→B is less than 1 ×10⁻⁶ cm/s.
Still for that read-out and setting: then `CNC(=O)c1cc(Oc2ccc3nc(Nc4ccccc4Br)ncc3c2)ccn1`, with less than 1 ×10⁻⁶ cm/s.
On to `O=C(NCCO)c1cc(Oc2ccc3nc(Nc4ccc(Br)cc4)ncc3c2)ccn1`, for which the Papp A→B is less than 1 ×10⁻⁶ cm/s.
As for `CNC(=O)c1cc(Oc2ccc3nc(Nc4cccc(C(C)(C)C)c4)ncc3c2)ccn1`, the Papp A→B is less than 1 ×10⁻⁶ cm/s.
Same read-out and setting: then `CNC(=O)c1cc(Oc2ccc3nc(Nc4cccc(OC(F)(F)F)c4)ncc3c2)ccn1`, with less than 1 ×10⁻⁶ cm/s; and `CCc1ccccc1Nc1ncc2cc(Oc3ccnc(C(=O)NC)c3)ccc2n1`, with less than 1 ×10⁻⁶ cm/s.

In another series the target is T1, Serine/threonine-protein kinase B-raf (Homo sapiens, UniProt P15056, V600E). Kind of series: Inhibition of N-terminus His6-tagged Braf V600E mutant expressed in insect Sf9 cells assessed as Mek phosphorylation after 2 hrs by ELISA.
T1 sequence (P15056 2-766 V600E limits assumed): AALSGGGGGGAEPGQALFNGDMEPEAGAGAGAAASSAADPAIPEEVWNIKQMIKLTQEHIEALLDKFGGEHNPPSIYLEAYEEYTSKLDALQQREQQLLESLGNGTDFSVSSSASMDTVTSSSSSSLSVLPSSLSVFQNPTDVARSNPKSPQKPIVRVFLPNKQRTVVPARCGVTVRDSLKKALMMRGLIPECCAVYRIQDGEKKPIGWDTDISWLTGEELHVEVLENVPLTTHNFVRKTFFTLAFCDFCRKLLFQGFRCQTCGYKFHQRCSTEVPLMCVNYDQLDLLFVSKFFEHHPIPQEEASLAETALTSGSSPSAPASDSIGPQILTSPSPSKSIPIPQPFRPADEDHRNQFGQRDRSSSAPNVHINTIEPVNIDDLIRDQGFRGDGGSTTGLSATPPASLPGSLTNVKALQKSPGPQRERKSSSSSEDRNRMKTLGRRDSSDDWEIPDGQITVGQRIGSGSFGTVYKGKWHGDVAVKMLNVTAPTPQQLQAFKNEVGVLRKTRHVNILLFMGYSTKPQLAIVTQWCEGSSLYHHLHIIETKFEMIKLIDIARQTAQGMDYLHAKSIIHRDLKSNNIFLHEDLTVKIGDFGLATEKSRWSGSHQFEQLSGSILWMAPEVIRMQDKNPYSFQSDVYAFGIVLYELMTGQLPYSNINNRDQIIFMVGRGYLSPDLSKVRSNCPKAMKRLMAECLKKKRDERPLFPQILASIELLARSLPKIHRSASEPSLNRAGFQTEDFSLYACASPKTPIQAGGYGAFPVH
Details: not given
The method in brief: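 Biochemical assay with the purified BrafV600E kinase domain, not the full-length protein.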
For orientation: ELISA stands for enzyme-linked immunosorbent assay.
On to `CNC(=O)c1cc(Oc2ccc3nc(Nc4ccccc4)ncc3c2)ccn1`, for which the IC50 came out at 2200 nM.
Same read-out and setting: then `CNC(=O)c1cc(Oc2ccc3nc(Nc4ccc(OC)cc4)ncc3c2)ccn1`, with 390 nM; and `CNC(=O)c1cc(Oc2ccc3nc(Nc4ccc(C(C)C)cc4)ncc3c2)ccn1`, with 1 nM.
Still for that read-out and setting: the result for `CNC(=O)c1cc(Oc2ccc3nc(Nc4ccc(F)cc4)ncc3c2)ccn1` reads 600 nM; that for `CNC(=O)c1cc(Oc2ccc3nc(Nc4ccccc4Oc4ccccc4)ncc3c2)ccn1`, 5300 nM.
Still for that read-out and setting: the result for `CNC(=O)c1cc(Oc2ccc3nc(Nc4cccc(C(F)(F)F)c4)ncc3c2)ccn1` reads 640 nM; that for `CNC(=O)c1cc(Oc2ccc3nc(Nc4ccc(Oc5ccccc5)cc4)ncc3c2)ccn1`, 600 nM; that for `CNC(=O)c1cc(Oc2ccc3nc(Nc4ccccc4Br)ncc3c2)ccn1`, 24000 nM.
As for `O=C(NCCO)c1cc(Oc2ccc3nc(Nc4ccc(Br)cc4)ncc3c2)ccn1`, the IC50 turned out to be 8600 nM.
On the same count and under the same terms, then `CNC(=O)c1cc(Oc2ccc3nc(Nc4cccc(C(C)(C)C)c4)ncc3c2)ccn1`, with 45 nM.
Consider `CNC(=O)c1cc(Oc2ccc3nc(Nc4cccc(OC(F)(F)F)c4)ncc3c2)ccn1`, for which the IC50 was 70 nM.
The same measure, in the same setting: the result for `CCc1ccccc1Nc1ncc2cc(Oc3ccnc(C(=O)NC)c3)ccc2n1` reads 1300 nM.

A further series addresses Vascular endothelial growth factor receptor 2 (Homo sapiens, UniProt P35968). As to the kind of experiment: Inhibition of KDR.
Details: not given
A digest of the protocol:
(§1)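 Selectivity profiling panel of 50 kinases spanning RTKs, STKs, TKs and AGC kinases.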
The compound `CNC(=O)c1cc(Oc2ccc3nc(Nc4cccc(C(C)(C)C)c4)ncc3c2)ccn1` yielded an IC50 of less than 1000 nM.

The target of another series is Tyrosine-protein kinase ABL1 (Homo sapiens, UniProt P00519). Kind of series: Inhibition of cABL.
Chain of Tyrosine-protein kinase ABL1 (P00519 whole entry): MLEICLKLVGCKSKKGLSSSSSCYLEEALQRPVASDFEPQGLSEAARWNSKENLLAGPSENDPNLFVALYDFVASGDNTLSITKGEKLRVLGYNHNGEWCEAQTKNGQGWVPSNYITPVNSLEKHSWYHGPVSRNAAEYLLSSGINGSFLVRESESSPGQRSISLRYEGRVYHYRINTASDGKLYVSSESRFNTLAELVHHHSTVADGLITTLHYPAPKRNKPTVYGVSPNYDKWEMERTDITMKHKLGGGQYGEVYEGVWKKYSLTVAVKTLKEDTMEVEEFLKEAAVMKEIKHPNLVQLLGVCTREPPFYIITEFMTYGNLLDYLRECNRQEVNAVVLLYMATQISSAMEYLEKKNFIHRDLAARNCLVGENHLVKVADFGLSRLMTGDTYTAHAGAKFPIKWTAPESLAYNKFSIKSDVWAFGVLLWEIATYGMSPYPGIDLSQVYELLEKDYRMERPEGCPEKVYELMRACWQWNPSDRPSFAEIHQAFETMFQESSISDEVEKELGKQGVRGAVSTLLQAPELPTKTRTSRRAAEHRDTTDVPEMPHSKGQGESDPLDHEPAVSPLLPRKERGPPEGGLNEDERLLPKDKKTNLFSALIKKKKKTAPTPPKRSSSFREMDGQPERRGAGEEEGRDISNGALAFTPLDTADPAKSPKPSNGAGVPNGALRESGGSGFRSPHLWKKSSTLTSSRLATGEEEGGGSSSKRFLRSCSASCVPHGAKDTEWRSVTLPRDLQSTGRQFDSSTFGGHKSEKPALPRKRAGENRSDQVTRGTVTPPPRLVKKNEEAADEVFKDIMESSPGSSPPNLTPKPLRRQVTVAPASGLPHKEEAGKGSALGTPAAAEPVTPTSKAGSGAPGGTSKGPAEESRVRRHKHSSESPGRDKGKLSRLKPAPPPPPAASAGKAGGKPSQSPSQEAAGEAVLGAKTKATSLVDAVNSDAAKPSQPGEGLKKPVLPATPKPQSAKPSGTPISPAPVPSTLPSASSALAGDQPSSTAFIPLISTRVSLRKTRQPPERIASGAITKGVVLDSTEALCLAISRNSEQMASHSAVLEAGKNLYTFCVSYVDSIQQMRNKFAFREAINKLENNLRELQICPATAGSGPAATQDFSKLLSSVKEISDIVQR
Details: not given
A digest of the protocol:
as §1
In turn, `CNC(=O)c1cc(Oc2ccc3nc(Nc4cccc(C(C)(C)C)c4)ncc3c2)ccn1` showed an IC50 of less than 1000 nM.

Another series addresses Macrophage colony-stimulating factor 1 receptor (Homo sapiens, UniProt P07333). Kind of series: Inhibition of CSFR1.
Details: not given
The method in brief: as §1
On to `CNC(=O)c1cc(Oc2ccc3nc(Nc4cccc(C(C)(C)C)c4)ncc3c2)ccn1`, for which the IC50 was less than 1000 nM.

The next series addresses T1, Serine/threonine-protein kinase B-raf. As to the kind of experiment: Inhibition of Braf V600E mutant-mediated Erk phosphorylation in human SK-MEL-28 cells after 4 hrs by Western blot analysis. The class given is cell-based.
Details: not given
A general note: Immunoblotting shows a protein as a band on a membrane.
For `CNC(=O)c1cc(Oc2ccc3nc(Nc4ccccc4)ncc3c2)ccn1`, the EC50 is more than 10000 nM.
In turn, `CNC(=O)c1cc(Oc2ccc3nc(Nc4ccc(OC)cc4)ncc3c2)ccn1` showed an EC50 of more than 10000 nM.
For the compound `CNC(=O)c1cc(Oc2ccc3nc(Nc4ccc(C(C)C)cc4)ncc3c2)ccn1`, the EC50 is more than 10000 nM.
Same read-out and setting: the result for `CNC(=O)c1cc(Oc2ccc3nc(Nc4ccc(F)cc4)ncc3c2)ccn1` reads more than 10000 nM; that for `CNC(=O)c1cc(Oc2ccc3nc(Nc4ccccc4Oc4ccccc4)ncc3c2)ccn1`, more than 10000 nM.
Same read-out and setting: then `CNC(=O)c1cc(Oc2ccc3nc(Nc4cccc(C(F)(F)F)c4)ncc3c2)ccn1`, with more than 10000 nM; and `CNC(=O)c1cc(Oc2ccc3nc(Nc4ccc(Oc5ccccc5)cc4)ncc3c2)ccn1`, with more than 10000 nM.
Compound `CNC(=O)c1cc(Oc2ccc3nc(Nc4ccccc4Br)ncc3c2)ccn1` registered an EC50 of more than 10000 nM.
Same read-out and setting: then `O=C(NCCO)c1cc(Oc2ccc3nc(Nc4ccc(Br)cc4)ncc3c2)ccn1`, with more than 10000 nM; and `CNC(=O)c1cc(Oc2ccc3nc(Nc4cccc(C(C)(C)C)c4)ncc3c2)ccn1`, with more than 10000 nM; and `CNC(=O)c1cc(Oc2ccc3nc(Nc4cccc(OC(F)(F)F)c4)ncc3c2)ccn1`, with more than 10000 nM.
On the same count and under the same terms, then `CCc1ccccc1Nc1ncc2cc(Oc3ccnc(C(=O)NC)c3)ccc2n1`, with more than 10000 nM.

The next series deals with T2, Receptor-type tyrosine-protein kinase FLT3 (Homo sapiens, UniProt P36888).
T2 sequence (P36888 whole entry): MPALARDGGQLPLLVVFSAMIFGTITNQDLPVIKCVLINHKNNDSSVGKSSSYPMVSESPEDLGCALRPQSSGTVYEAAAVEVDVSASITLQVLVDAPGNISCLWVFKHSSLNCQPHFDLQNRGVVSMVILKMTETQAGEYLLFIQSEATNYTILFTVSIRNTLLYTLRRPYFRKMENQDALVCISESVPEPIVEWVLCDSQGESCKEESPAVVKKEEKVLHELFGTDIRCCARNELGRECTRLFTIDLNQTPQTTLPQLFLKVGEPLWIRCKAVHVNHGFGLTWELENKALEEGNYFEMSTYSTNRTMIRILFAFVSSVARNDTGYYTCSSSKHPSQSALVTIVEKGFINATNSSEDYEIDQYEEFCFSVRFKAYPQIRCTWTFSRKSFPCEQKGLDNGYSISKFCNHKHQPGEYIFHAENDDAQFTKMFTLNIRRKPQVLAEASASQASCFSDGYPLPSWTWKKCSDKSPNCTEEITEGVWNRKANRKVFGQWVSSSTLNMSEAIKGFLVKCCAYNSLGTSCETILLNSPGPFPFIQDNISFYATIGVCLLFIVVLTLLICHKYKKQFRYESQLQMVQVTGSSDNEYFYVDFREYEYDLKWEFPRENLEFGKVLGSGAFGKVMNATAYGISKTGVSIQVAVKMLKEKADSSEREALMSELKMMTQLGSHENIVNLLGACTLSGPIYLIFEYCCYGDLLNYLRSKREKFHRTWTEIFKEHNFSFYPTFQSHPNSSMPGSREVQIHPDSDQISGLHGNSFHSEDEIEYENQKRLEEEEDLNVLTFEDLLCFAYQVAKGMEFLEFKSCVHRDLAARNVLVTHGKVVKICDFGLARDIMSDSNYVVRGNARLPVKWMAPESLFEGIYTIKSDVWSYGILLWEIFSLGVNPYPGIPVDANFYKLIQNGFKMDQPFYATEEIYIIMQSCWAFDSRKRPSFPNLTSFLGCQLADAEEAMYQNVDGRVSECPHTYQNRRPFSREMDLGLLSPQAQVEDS
Kind of series: Inhibition of Flt3.
Details: not given
The method in brief: as §1
Compound `CNC(=O)c1cc(Oc2ccc3nc(Nc4cccc(C(C)(C)C)c4)ncc3c2)ccn1` gave an IC50 of less than 1000 nM.

Tested on in the next series: not listed separately
Kind of series: Solubility of the compound at pH 7. The class given is physicochemical. Conditions: buffer.
In the case of `CNC(=O)c1cc(Oc2ccc3nc(Nc4ccccc4)ncc3c2)ccn1`, the solubility was less than 1 µM.
Compound `CNC(=O)c1cc(Oc2ccc3nc(Nc4ccc(OC)cc4)ncc3c2)ccn1` came in with a solubility of less than 1 µM.
In turn, `CNC(=O)c1cc(Oc2ccc3nc(Nc4ccc(C(C)C)cc4)ncc3c2)ccn1` showed a solubility of less than 1 µM.
On the same count and under the same terms, the result for `CNC(=O)c1cc(Oc2ccc3nc(Nc4ccc(F)cc4)ncc3c2)ccn1` reads less than 1 µM.
With `CNC(=O)c1cc(Oc2ccc3nc(Nc4ccccc4Oc4ccccc4)ncc3c2)ccn1`, the solubility was less than 1 µM.
With `CNC(=O)c1cc(Oc2ccc3nc(Nc4cccc(C(F)(F)F)c4)ncc3c2)ccn1`, the solubility was less than 1 µM.
On the same count and under the same terms, then `CNC(=O)c1cc(Oc2ccc3nc(Nc4ccc(Oc5ccccc5)cc4)ncc3c2)ccn1`, with less than 1 µM.
For the compound `CNC(=O)c1cc(Oc2ccc3nc(Nc4ccccc4Br)ncc3c2)ccn1`, the solubility is less than 1 µM.
Compound `O=C(NCCO)c1cc(Oc2ccc3nc(Nc4ccc(Br)cc4)ncc3c2)ccn1` registered a solubility of less than 1 µM.
Compound `CNC(=O)c1cc(Oc2ccc3nc(Nc4cccc(C(C)(C)C)c4)ncc3c2)ccn1` had a solubility of less than 1 µM.
Still for that read-out and setting: the result for `CNC(=O)c1cc(Oc2ccc3nc(Nc4cccc(OC(F)(F)F)c4)ncc3c2)ccn1` reads less than 1 µM; that for `CCc1ccccc1Nc1ncc2cc(Oc3ccnc(C(=O)NC)c3)ccc2n1`, less than 1 µM.
